Test [1] in a line: CaM pull-down assay with lens membranes. The test is classed as binding, lamb. Conditions: Ca^2+ treated lens pellets, molar excess EGTA, data not shown. In a few lines:
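Lamb lens fiber-cell membranes (2mg/ml total protein) were incubated with recombinant vertebrate CaM (0.67mg/ml) in 10mM Tris pH 8.0, 10mM CaCl2 for 30 minutes at 37°C. Binding was stopped on ice, and free CaM was removed by centrifugation at 10,000xg with 4 pellet washes. Molar excess EGTA was then added to the Ca2+-treated pellets. CaM was detected by SDS-PAGE with silver staining and by western blot.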

Test [2] has as its target 15N-CaM (Homo sapiens, UniProt P0DP23). The test is described as follows: NMR titration of 15N-CaM with AQP0 peptides. It is filed as binding, vertebrate. Particulars: 25°C, pH 6.5, Ca^2+, data not shown.
Test [3] concerns the target calmodulin (CaM). The test can be described thus: 15N-HSQC NMR titration of 15N-CaM. Particulars: reference: unmodified AQP0CBD peptide, second binding event (1:2); sites S235.

Turning to `O=C(O)CN(CCOCCOCCN(CC(=O)O)CC(=O)O)CC(=O)O` [EGTA], the “removal of membrane-bound CaM by EGTA” value in test [1] is reported as “efficiently removed”.

On to “AQP0loop: peptide corresponding to a cytosolic AQP0 loop, residues 148–158, negative control (TYDERRNGRLG)”, for which the “interaction of control peptide with CaM” value in test [2] is “no interaction”.

With “Aquaporin-0 (AQP0, MIP) 223-242 (from UniProt Q6J8I9) S235-P peptide, second binding event (1:2)”, the KD entry in test [3] is given as “weaker; reference 6.5 ± 5.5 × 10−6”.

These data come from article PMC2605016 (Structure (London, England : 1993), 2008).
